Experimental data from different studies.
Each line is one published result; the experiments were not run side by side.
Medium: plasma

SMILES	system	conditions	measurement	result
CCc1cc(C(=O)NC)c2nccc(N3CCc4c(cc(Cn5ccnc5)cc4-c4cn(C)nc4C(F)(F)F)C3=O)c2c1	male CD-1 mouse	intravenous, 3 mg/kg	MRT(0-inf)	0.5 h
COc1nc(-c2cc(C)c(N[C@@H](C)c3cc(F)cc(F)c3)nn2)ccc1-n1cnc(C)c1	male CD-1 mouse	intravenous, 1 mg/kg, single dose	MRT(0-t)	3.3 h
Cc1ccc2cncc(N3CCc4c(cc(Cn5ccnc5)cc4-c4cn(C)nc4C(F)(F)F)C3=O)c2c1	male CD-1 mouse	oral, 50 mg/kg	MRT(0-inf)	3.5 h
COc1ccc2cc(CCC[18F])ccc2c1	male BALB/c mouse	intravenous	MRT	0.698 h
COc1cc(C2Oc3cc([C@H]4Oc5cc(O)cc(O)c5C(=O)[C@@H]4O)ccc3OC2CO)ccc1O (some centres unmarked)	male CD-1 mouse	intravenous, 2 mg/kg	MRT(0-inf)	0.103 h
Cc1cc(NC(=O)c2cccc3cc(-c4cccc5[nH]nc(N)c45)ccc23)ccc1F	male CD-1 mouse	oral, 10 mg/kg	MRT(0-inf)	3.54 h
COc1nc(-c2cc(C)c(N[C@@H](C)c3c(F)cc(F)cc3F)nn2)ccc1-n1cnc(C)c1	male CD-1 mouse	oral, 5 mg/kg, single dose	MRT(0-t)	5.24 h
c1ccc(-c2nc(N3CCC(c4ccccn4)C3)c3ccccc3n2)nc1 (centres unmarked)	female BALB/c mouse	oral, 50 mg/kg	MRT(0-inf)	5.7 h
CCc1cc(OC)c2nccc(N3CCc4c(cc(Cn5ccnc5)cc4-c4cn(C)nc4C(F)(F)F)C3=O)c2c1	male CD-1 mouse	intravenous, 3 mg/kg	MRT(0-inf)	0.7 h
CC(C)(Nc1nc(-c2ccccn2)nc2ccccc12)c1ccccn1	female BALB/c mouse	intravenous, 1 mg/kg	MRT(0-inf)	1.2 h
COc1nc(-c2cc(C)c(N[C@@H](C)c3ccc(F)cc3)nn2)ccc1-n1cnc(C)c1	male CD-1 mouse	intravenous, 1 mg/kg, single dose	MRT(0-t)	3.62 h
